Each block holds one molecule with its values, some of them ahead of it.
Tests used:
[1] = Oral bioavailability in beagle dog plasma at 0.43 mg/kg by LC-MS/MS method; format: ADME, organism-based, Canis lupus familiaris
Outline: (§1)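 Dogs dosed iv and po in N-in-1 (cassette) format. The same vehicle was used for both routes: 70% water, 10% ethanol, 10% dimethylacetamide, 10% polypropylene glycol.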

[2] = Inhibition of human […] chymotrypsin assessed as reduction in release of p-nitroaniline after 10 to 120 mins by Michaelis-Menten equation analysis
Canis familiaris [3] = assay: Clearance in beagle dog plasma at 0.27 mg/kg, iv and 0.43 mg/kg, po administered in cassette format by LC-MS/MS method; format: ADME, organism-based, Canis lupus familiaris; conditions: in vivo; outline: as §1
Coagulation factor XI = Coagulation factor XI (Homo sapiens, UniProt P03951)
Plasma = assay: Anticoagulant activity in human plasma assessed as concentration required for 50% increase in activated partial thromboplastin time by automated coagulation analyzer; format: functional
Outline: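 aPTT clotting assay in pooled normal human plasma on an automated coagulation analyzer with commercial reagents. EC1.5x is the inhibitor plasma concentration giving a 50% increase in clotting time over the no-inhibitor control.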

Canis familiaris [4] = assay: Half life in beagle dog plasma at 0.27 mg/kg, iv and 0.43 mg/kg, po by LC-MS/MS method; format: ADME, organism-based, Canis lupus familiaris; conditions: in vivo; outline: as §1
Canis familiaris [5] = assay: Volume of distribution at steady state in beagle dog plasma at 0.27 mg/kg, iv and 0.43 mg/kg, po by LC-MS/MS method; format: ADME, organism-based, Canis lupus familiaris; conditions: in vivo; outline: as §1
[6] = Oral bioavailability in beagle dog plasma at 0.2 mg/kg by LC-MS/MS method; format: ADME, organism-based, Canis lupus familiaris; outline: as §1
[7] = AUC in beagle dog plasma at 0.2 mg/kg, iv and 0.2 mg/kg, po by LC-MS/MS method; format: ADME, organism-based, Canis lupus familiaris; outline: as §1
Canis familiaris [8] = assay: (§2) Clearance in beagle dog plasma at 0.2 mg/kg, iv and 0.2 mg/kg, po administered in cassette format by LC-MS/MS method; format: ADME, organism-based, Canis lupus familiaris; conditions: in vivo; outline: as §1
Coagulation factor X = Coagulation factor X (Homo sapiens, UniProt P00742); assay: Inhibition of human coagulation factor 10a assessed as reduction in release of p-nitroaniline after 10 to 120 mins by Michaelis-Menten equation analysis
Outline: (§3)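 Purified human enzymes with commercial synthetic peptide substrates. IC50 from 4–11 inhibitor concentrations, run in duplicate at a fixed substrate concentration (standard error <20%). Ki = IC50/(1+S/Km), assuming competitive inhibition.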

Prothrombin = Prothrombin (Homo sapiens, UniProt P00734); assay: Inhibition of human coagulation thrombin assessed as reduction in release of p-nitroaniline after 10 to 120 mins by Michaelis-Menten equation analysis; outline: as §3
Trypsin = Trypsin (Homo sapiens, UniProt P07477+P07478+P35030); assay: Inhibition of human coagulation trypsin assessed as reduction in release of p-nitroaniline after 10 to 120 mins by Michaelis-Menten equation analysis; format: protein assay; outline: as §3
Plasma kallikrein = Plasma kallikrein (Homo sapiens, UniProt P03952); assay: Inhibition of human plasma kallikrein assessed as reduction in release of p-nitroaniline after 10 to 120 mins by Michaelis-Menten equation analysis; format: cell-free; outline: as §3
[9] = target: Vitamin K-dependent protein C (Homo sapiens, UniProt P04070); assay: Inhibition of human activated protein C assessed as reduction in release of p-nitroaniline after 10 to 120 mins by Michaelis-Menten equation analysis; outline: as §3
Plasminogen = Plasminogen (Homo sapiens, UniProt P00747); assay: Inhibition of human plasmin assessed as reduction in release of p-nitroaniline after 10 to 120 mins by Michaelis-Menten equation analysis; outline: as §3
[10] = target: Tissue-type plasminogen activator (Homo sapiens, UniProt P00750); assay: Inhibition of human TPA assessed as reduction in release of p-nitroaniline after 10 to 120 mins by Michaelis-Menten equation analysis; outline: as §3
[11] = target: Urokinase-type plasminogen activator (Homo sapiens, UniProt P00749); assay: Inhibition of human urokinase assessed as reduction in release of p-nitroaniline after 10 to 120 mins by Michaelis-Menten equation analysis; outline: as §3
Coagulation factor IX = Coagulation factor IX (Homo sapiens, UniProt P00740); assay: Inhibition of human coagulation factor 9a assessed as reduction in release of p-nitroaniline after 10 to 120 mins by Michaelis-Menten equation analysis; outline: as §3
Coagulation factor VII = target: T1, Coagulation factor VII (Homo sapiens, UniProt P08709); assay: Inhibition of human coagulation factor 7a assessed as reduction in release of p-nitroaniline after 10 to 120 mins by Michaelis-Menten equation analysis; outline: as §3
T1 sequence (P08709 whole entry): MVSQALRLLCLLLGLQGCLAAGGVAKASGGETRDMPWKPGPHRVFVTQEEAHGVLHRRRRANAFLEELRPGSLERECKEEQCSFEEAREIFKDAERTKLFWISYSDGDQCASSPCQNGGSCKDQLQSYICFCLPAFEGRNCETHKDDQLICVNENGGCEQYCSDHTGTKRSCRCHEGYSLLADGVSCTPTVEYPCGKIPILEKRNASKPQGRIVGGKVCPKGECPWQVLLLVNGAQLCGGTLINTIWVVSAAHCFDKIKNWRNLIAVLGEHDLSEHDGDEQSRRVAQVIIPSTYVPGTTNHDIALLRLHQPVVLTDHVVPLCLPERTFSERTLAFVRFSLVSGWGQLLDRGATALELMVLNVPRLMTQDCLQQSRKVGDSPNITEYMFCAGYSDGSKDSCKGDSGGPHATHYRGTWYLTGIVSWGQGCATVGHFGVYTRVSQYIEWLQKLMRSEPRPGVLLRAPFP

[12] = (§4) Volume of distribution at steady state in beagle dog plasma at 0.2 mg/kg, iv and 0.2 mg/kg, po by LC-MS/MS method; format: ADME, organism-based, Canis lupus familiaris; conditions: beagle, plasma, read-out: Vdss; outline: as §1
[13] = as §2; format: ADME, organism-based, Canis lupus familiaris; conditions: beagle, plasma; outline: as §1
[14] = (§5) Half life in beagle dog plasma at 0.2 mg/kg, iv and 0.2 mg/kg, po by LC-MS/MS method; format: ADME, organism-based, Canis lupus familiaris; conditions: beagle, plasma; outline: as §1
[15] = Volume of distribution at steady state in beagle dog plasma at 0.2 mg/kg, iv and 0.29 mg/kg, po by LC-MS/MS method; format: ADME, organism-based, Canis lupus familiaris; conditions: read-out: Vdss; outline: as §1
[16] = Oral bioavailability in beagle dog plasma at 0.29 mg/kg by LC-MS/MS method; format: ADME, organism-based, Canis lupus familiaris; outline: as §1
[17] = AUC in beagle dog plasma at 0.2 mg/kg, iv and 0.29 mg/kg, po by LC-MS/MS method; format: ADME, organism-based, Canis lupus familiaris; outline: as §1
[18] = Clearance in beagle dog plasma at 0.2 mg/kg, iv and 0.29 mg/kg, po administered in cassette format by LC-MS/MS method; format: ADME, organism-based, Canis lupus familiaris; outline: as §1
[19] = Half life in beagle dog plasma at 0.2 mg/kg, iv and 0.29 mg/kg, po by LC-MS/MS method; format: ADME, organism-based, Canis lupus familiaris; outline: as §1
Canis familiaris [20] = assay: as §4; format: ADME, organism-based, Canis lupus familiaris; conditions: in vivo; outline: as §1
Canis familiaris [21] = assay: as §5; format: ADME, organism-based, Canis lupus familiaris; conditions: in vivo; outline: as §1
[22] = Oral bioavailability in beagle dog plasma at 0.62 mg/kg by LC-MS/MS method; format: ADME, organism-based, Canis lupus familiaris; outline: as §1
[23] = AUC in beagle dog plasma at 0.28 mg/kg, iv and 0.62 mg/kg, po by LC-MS/MS method; format: ADME, organism-based, Canis lupus familiaris; outline: as §1
[24] = Clearance in beagle dog plasma at 0.28 mg/kg, iv and 0.62 mg/kg, po administered in cassette format by LC-MS/MS method; format: ADME, organism-based, Canis lupus familiaris; outline: as §1
[25] = Half life in beagle dog plasma at 0.28 mg/kg, iv and 0.62 mg/kg, po by LC-MS/MS method; format: ADME, organism-based, Canis lupus familiaris; outline: as §1
[26] = Volume of distribution at steady state in beagle dog plasma at 0.28 mg/kg, iv and 0.62 mg/kg, po by LC-MS/MS method; format: ADME, organism-based, Canis lupus familiaris; conditions: read-out: Vdss; outline: as §1

Sequence of Coagulation factor XI (P03951 19-387 limits assumed): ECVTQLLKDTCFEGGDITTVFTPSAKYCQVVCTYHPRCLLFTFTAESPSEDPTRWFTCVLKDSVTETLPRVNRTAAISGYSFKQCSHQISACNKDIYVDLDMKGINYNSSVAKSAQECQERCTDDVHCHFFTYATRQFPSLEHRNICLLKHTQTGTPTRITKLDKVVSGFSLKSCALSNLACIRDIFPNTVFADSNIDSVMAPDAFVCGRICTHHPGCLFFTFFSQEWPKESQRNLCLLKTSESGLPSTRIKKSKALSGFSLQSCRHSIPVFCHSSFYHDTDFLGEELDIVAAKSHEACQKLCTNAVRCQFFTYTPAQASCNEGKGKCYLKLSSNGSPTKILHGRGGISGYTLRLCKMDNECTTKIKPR
Sequence of Coagulation factor XI (P03951 388-625 limits assumed): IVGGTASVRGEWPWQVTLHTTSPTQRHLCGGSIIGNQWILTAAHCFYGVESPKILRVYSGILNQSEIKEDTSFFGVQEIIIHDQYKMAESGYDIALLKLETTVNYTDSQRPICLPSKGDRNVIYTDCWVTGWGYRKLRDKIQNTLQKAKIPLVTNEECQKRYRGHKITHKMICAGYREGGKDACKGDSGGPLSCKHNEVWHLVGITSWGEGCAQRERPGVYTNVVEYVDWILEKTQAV
Sequence of Coagulation factor IX (P00740 47-191 limits assumed): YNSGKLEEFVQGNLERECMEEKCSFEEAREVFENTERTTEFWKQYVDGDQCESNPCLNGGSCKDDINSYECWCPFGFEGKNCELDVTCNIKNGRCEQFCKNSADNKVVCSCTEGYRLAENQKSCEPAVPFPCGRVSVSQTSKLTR
Sequence of Coagulation factor IX (P00740 227-461 limits assumed): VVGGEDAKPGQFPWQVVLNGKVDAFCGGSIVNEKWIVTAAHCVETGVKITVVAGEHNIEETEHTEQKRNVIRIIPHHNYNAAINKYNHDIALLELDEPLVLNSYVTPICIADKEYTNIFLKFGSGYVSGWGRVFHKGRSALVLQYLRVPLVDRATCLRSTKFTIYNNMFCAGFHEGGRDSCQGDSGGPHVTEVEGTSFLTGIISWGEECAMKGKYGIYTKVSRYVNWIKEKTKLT
Sequence of Coagulation factor X (P00742 41-179 limits assumed): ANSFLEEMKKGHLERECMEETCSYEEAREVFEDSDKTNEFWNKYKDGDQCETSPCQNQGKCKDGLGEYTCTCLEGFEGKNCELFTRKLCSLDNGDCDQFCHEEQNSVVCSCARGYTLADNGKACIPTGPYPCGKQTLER
Sequence of Coagulation factor X (P00742 235-488 limits assumed): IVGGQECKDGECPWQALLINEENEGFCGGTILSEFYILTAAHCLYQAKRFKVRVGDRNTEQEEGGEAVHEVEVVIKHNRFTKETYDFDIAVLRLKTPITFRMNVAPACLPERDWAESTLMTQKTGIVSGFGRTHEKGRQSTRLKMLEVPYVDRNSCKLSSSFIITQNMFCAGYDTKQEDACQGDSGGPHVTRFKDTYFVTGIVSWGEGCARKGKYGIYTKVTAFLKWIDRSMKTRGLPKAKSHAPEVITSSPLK
Sequence of Plasminogen (P00747 97-580 limits assumed): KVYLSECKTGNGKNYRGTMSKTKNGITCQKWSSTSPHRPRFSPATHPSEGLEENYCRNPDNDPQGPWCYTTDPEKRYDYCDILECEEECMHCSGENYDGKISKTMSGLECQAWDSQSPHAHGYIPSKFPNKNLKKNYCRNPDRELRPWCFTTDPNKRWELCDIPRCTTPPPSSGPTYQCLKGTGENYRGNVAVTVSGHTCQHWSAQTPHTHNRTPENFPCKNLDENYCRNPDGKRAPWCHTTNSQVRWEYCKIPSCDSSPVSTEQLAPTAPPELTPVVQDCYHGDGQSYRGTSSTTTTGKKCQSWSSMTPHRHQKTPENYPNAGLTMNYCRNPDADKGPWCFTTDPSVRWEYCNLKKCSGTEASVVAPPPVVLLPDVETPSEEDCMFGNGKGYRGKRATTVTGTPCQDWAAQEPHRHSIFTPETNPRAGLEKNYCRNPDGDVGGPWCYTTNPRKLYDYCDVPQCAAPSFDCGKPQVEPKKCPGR
Sequence of Plasminogen (P00747 581-810 limits assumed): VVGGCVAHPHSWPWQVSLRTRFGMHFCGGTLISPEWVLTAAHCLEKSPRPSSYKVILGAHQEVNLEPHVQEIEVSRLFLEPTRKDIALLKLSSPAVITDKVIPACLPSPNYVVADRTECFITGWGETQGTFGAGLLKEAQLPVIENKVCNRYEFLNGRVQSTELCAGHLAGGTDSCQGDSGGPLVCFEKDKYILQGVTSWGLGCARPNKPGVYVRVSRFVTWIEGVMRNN
Sequence of Vitamin K-dependent protein C (P04070 43-197 limits assumed): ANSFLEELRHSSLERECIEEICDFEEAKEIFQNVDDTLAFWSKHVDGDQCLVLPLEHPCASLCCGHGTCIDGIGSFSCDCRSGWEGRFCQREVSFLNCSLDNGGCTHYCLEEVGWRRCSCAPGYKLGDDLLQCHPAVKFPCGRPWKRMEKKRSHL
Sequence of Vitamin K-dependent protein C (P04070 212-461 limits assumed): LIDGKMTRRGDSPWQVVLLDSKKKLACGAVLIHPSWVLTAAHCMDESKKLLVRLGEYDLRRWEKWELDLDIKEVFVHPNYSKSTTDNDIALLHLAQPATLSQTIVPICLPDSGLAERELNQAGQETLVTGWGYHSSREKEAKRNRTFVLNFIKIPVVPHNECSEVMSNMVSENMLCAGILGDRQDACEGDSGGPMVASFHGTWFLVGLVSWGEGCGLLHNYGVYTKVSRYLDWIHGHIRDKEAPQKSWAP
Sequence of Tissue-type plasminogen activator (P00750 whole entry): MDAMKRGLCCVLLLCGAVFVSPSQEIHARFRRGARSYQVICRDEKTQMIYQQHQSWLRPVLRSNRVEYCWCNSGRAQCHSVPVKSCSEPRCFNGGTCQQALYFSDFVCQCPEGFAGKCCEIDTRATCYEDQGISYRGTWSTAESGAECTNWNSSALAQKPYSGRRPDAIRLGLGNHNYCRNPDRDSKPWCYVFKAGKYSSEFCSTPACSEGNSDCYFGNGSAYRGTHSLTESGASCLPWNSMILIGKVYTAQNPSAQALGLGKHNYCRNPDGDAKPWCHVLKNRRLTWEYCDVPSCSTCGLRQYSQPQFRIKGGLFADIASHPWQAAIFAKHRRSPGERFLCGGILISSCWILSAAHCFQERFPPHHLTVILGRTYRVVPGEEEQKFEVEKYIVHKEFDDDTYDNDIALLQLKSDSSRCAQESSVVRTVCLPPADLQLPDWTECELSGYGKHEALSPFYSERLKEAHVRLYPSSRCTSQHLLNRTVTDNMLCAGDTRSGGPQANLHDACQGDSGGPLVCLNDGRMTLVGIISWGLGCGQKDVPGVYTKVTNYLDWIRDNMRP
Sequence of Plasma kallikrein (P03952 20-390 limits assumed): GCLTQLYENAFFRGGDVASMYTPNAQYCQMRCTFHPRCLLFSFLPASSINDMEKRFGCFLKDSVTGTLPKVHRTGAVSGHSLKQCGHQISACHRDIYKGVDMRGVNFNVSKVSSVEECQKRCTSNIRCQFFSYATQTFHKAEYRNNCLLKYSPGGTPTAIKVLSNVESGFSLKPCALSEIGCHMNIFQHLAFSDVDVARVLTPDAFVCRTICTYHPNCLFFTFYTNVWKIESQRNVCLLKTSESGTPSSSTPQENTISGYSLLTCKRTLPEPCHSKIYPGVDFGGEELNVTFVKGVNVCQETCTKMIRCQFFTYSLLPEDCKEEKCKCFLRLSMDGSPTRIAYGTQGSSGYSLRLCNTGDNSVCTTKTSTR
Sequence of Plasma kallikrein (P03952 391-638 limits assumed): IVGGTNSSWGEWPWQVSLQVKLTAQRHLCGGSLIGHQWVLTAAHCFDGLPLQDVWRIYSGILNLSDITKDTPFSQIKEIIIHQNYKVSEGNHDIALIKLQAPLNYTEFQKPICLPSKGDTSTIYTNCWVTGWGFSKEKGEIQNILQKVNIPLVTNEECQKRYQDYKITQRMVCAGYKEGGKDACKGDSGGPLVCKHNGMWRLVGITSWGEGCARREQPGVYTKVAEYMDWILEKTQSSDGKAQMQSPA

- bioavailability [1]: 0%
- Ki [2]: > 20800 nM
- clearance (Canis familiaris [3]): 50 mL/min/kg
- Ki (Coagulation factor XI): 7.2 nM
- t1/2 (Canis familiaris [4]): 1.2 h
- Vdss (Canis familiaris [5]): 3.4 L/kg
SMILES: NC[C@H]1CC[C@H](C(=O)N[C@@H](Cc2ccccc2)c2cc(-c3ccc4c(N)n[nH]c4c3)ccn2)CC1
- EC1.5 (Plasma): 0.5 µM

SMILES: NC[C@H]1CC[C@H](C(=O)N[C@@H](Cc2ccccc2)c2nc(-c3ccc4c(N)n[nH]c4c3)c(Cl)[nH]2)CC1
- EC1.5 (Plasma): 0.32 µM

- bioavailability [6]: 10%
- AUC [7]: 0.03 µM·h
- clearance (Canis familiaris [8]): 21 mL/min/kg
SMILES: COC(=O)Nc1ccc(-c2c[nH]c([C@H](Cc3ccccc3)NC(=O)/C=C/c3cc(Cl)ccc3-n3cnnn3)n2)cc1
- EC1.5 (Plasma): 8.6 µM

- Ki (Coagulation factor XI): 8.4 nM
SMILES: COC(=O)Nc1ccc(-c2cncc([C@H](Cc3ccccc3)NC(=O)[C@H]3CC[C@H](CN)CC3)c2)cc1
- EC1.5 (Plasma): 1.3 µM

- Ki (Coagulation factor XI): 17 nM
SMILES: COC(=O)Nc1ccc(-c2cccc([C@H](Cc3ccccc3)NC(=O)[C@H]3CC[C@H](CN)CC3)c2)cc1
- EC1.5 (Plasma): 13 µM

- Ki (Coagulation factor X): > 9000 nM
- Ki (Prothrombin): > 12600 nM
- Ki (Trypsin): 999 nM
- Ki (Plasma kallikrein): 550 nM
- Ki [9]: > 30200 nM
- Ki (Plasminogen): > 22100 nM
- Ki [10]: > 21900 nM
- Ki [11]: > 14100 nM
- Ki [2]: > 20800 nM
- Ki (Coagulation factor IX): > 34900 nM
- Ki (Coagulation factor VII): > 15200 nM
- Ki (Coagulation factor XI): 3.7 nM
SMILES: NC[C@H]1CC[C@H](C(=O)N[C@@H](Cc2ccccc2)c2cc(-c3ccc4[nH]nc(O)c4c3)ccn2)CC1
- EC1.5 (Plasma): 0.4 µM

- Ki (Coagulation factor XI): 7.9 nM
SMILES: COC(=O)Nc1ccc(-c2cc([C@H](Cc3ccccc3)NC(=O)[C@H]3CC[C@H](CN)CC3)ccn2)cc1
- EC1.5 (Plasma): 0.9 µM

- Ki (Coagulation factor XI): 3.8 nM
SMILES: NC[C@H]1CC[C@H](C(=O)N[C@@H](Cc2ccccc2)c2cc(-c3ccc4c(N)noc4c3)ccn2)CC1
- EC1.5 (Plasma): 0.6 µM

- Ki (Coagulation factor XI): 3.2 nM
SMILES: NC[C@H]1CC[C@H](C(=O)N[C@H](Cc2ccccc2)c2cc(-c3ccc4c(N)noc4c3)ccn2)CC1

- Vd [12]: 4 L/kg
- bioavailability [6]: 28%
- AUC [7]: 0.23 µM·h
- Ki (Coagulation factor XI): 6.7 nM
- clearance [13]: 0.122 mL/min/kg
- half-life [14]: 6.8 h
SMILES: COC(=O)Nc1ccc(-c2cc([C@H](Cc3ccccc3)NC(=O)/C=C/c3cc(Cl)ccc3-n3cnnn3)ncn2)cc1
- EC1.5 (Plasma): 21 µM

- Vd [15]: 5.4 L/kg
- bioavailability [16]: 66%
- AUC [17]: 0.195 µM·h
- Ki (Coagulation factor XI): 9.1 nM
- clearance [18]: 0.45 mL/min/kg
- half-life [19]: 3.2 h
SMILES: COC(=O)Nc1ccc(-c2cc([C@H](Cc3ccccc3)NC(=O)[C@H]3CC[C@H](CN)CC3)ncn2)cc1
- EC1.5 (Plasma): 1.2 µM

- Vdss (Canis familiaris [20]): 1.6 L/kg
- bioavailability [6]: 0%
- Ki (Coagulation factor XI): 2.4 nM
- clearance (Canis familiaris [8]): 30 mL/min/kg
- t1/2 (Canis familiaris [21]): 1.5 h
SMILES: COC(=O)Nc1ccc(-c2cc([C@H](Cc3ccccc3)NC(=O)/C=C/c3cc(Cl)ccc3-n3cnnn3)[nH]c(=O)c2)cc1
- EC1.5 (Plasma): 2.8 µM

- bioavailability [22]: 63%
- AUC [23]: 0.194 µM·h
- Ki (Coagulation factor X): > 9000 nM
- Ki (Prothrombin): > 12600 nM
- Ki (Trypsin): 101 nM
- Ki (Plasma kallikrein): 42 nM
- Ki [9]: > 30200 nM
- Ki (Plasminogen): > 22100 nM
- Ki [10]: > 21900 nM
- Ki [11]: > 14100 nM
- Ki [2]: > 20800 nM
- Ki (Coagulation factor IX): > 34900 nM
- Ki (Coagulation factor VII): > 12200 nM
- Ki (Coagulation factor XI): 6.3 nM
- clearance [24]: 0.9 mL/min/kg
- half-life [25]: 2.7 h
- Vd [26]: 10 L/kg
SMILES: COC(=O)Nc1ccc(-c2ccnc([C@H](Cc3ccccc3)NC(=O)[C@H]3CC[C@H](CN)CC3)c2)cc1
- EC1.5 (Plasma): 2.6 µM

- Ki (Coagulation factor XI): 7.5 nM
SMILES: NC[C@H]1CC[C@H](C(=O)NC(Cc2ccccc2)c2cc(-c3ccc4[nH]nc(O)c4c3)ccn2)CC1 (mixture of isomers)
- EC1.5 (Plasma): 0.5 µM
